Square brackets hold non-standard residues; d marks the D form. Peptide text beside a SMILES is read from it. * marks the point of attachment. ξ: configuration not given here. Acryloyl(3-(3-pyridyl),E) = O=C(/C=C/c1cccnc1)*; NMeF = CN[C@@H](Cc1ccccc1)C(=O)O; ξW = NC(Cc1c[nH]c2ccccc12)C(=O)O; NMeD = CN[C@@H](CC(=O)O)C(=O)O; X1 = O=C(/C=C/c1ccc(O)cc1)*; X2 = O=C(/C=C/c1cccs1)*; Boc = CC(C)(C)OC(=O)*

Among the data in ChEMBL document CHEMBL1127521, “CCK-A-selective tetrapeptides containing lys(N epsilon)-amide residues: favorable in vivo and in vitro effects of N-methylation at the aspartyl residue” (J Med Chem, 1994) are Hydrolysis, ED50 and IC50 values, retold here.

Assay [1] addresses T1, Cholecystokinin receptor type A (Cavia porcellus) (UniProt Q63931).
T1 sequence (whole entry): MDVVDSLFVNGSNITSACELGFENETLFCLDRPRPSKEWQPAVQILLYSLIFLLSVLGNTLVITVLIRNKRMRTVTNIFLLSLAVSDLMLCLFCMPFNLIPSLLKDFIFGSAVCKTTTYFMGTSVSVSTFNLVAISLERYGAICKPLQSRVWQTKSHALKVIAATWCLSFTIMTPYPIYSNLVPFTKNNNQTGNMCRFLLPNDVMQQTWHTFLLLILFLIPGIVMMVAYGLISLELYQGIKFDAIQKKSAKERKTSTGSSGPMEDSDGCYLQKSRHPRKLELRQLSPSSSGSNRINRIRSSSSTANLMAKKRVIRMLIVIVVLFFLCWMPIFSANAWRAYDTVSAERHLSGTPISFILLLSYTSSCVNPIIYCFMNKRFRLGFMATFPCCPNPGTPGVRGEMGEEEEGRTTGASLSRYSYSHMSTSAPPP
Nature of the assay: Percent maximal stimulation of phosphatidylinositol hydrolysis in guinea pig pancreatic acini (CCK-A receptors) relative to CCK-8. Format: functional. A digest of the protocol:
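Functional CCK-A assay in guinea pig pancreatic acini. Phosphatidylinositol hydrolysis is measured and expressed as percent of the maximal stimulation produced by CCK-8.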

The next assay deals with Rattus norvegicus. Nature of the assay: Compound was evaluated for Appetite suppression, based on intake of liquid diet by food-deprived rats for 1 h following intraperitoneal injection. Format: functional. As to conditions: ip. A digest of the protocol: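 Rats are food-deprived, dosed intraperitoneally, and their liquid diet intake over the following 1 h is measured as the appetite suppression read-out.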

Assay [2] concerns the target Cholecystokinin A receptor (Cavia porcellus). Nature of the assay: In vitro inhibition of [125I]CCK-8 binding to guinea pig pancreas.
In assay [3] the target is Cholecystokinin B receptor (Cavia porcellus). Nature of the assay: In vitro binding for inhibition of [125I]- Bolton-Hunter-CCK-8 binding in guinea pig cortex.

In the case of `CN(C(=O)[C@H](CC(=O)O)NC(=O)[C@H](CCCCNC(=O)/C=C/c1ccc(O)cc1)NC(=O)C(Cc1c[nH]c2ccccc12)NC(=O)OC(C)(C)C)[C@@H](Cc1ccccc1)C(N)=O` (some centres not stated) (Boc-[ξW]K(X1)D[NMeF]-NH2), the Hydrolysis in assay [1] was determined as 76%.

In turn, `CN(C(=O)[C@H](CCCCNC(=O)/C=C/c1ccc(O)cc1)NC(=O)[C@H](Cc1c[nH]c2ccccc12)NC(=O)OC(C)(C)C)[C@@H](CC(=O)O)C(=O)N(C)[C@@H](Cc1ccccc1)C(N)=O` (Boc-WK(X1)[NMeD][NMeF]-NH2) [listing 1 of 2 here] had an ED50 in the assay with Rattus norvegicus of 0.062 µmol/kg.

Consider `CN(C(=O)[C@H](CC(=O)O)NC(=O)[C@H](CCCCNC(=O)/C=C/c1cccs1)NC(=O)[C@H](Cc1c[nH]c2ccccc12)NC(=O)OC(C)(C)C)[C@@H](Cc1ccccc1)C(N)=O` (Boc-WK(X2)D[NMeF]-NH2) [listing 1 of 2 here], for which the IC50 in assay [2] amounted to 18 nM; in assay [3], 731 nM.

Turning to `CN(C(=O)[C@H](CCCCNC(=O)/C=C/c1cccs1)NC(=O)[C@H](Cc1c[nH]c2ccccc12)NC(=O)OC(C)(C)C)[C@@H](CC(=O)O)C(=O)N(C)[C@@H](Cc1ccccc1)C(N)=O` (Boc-WK(X2)[NMeD][NMeF]-NH2) [listing 1 of 2 here], the figures for the IC50 in assay [2] and in assay [3] were 32 nM and 10900 nM, respectively.

As to `CN(C(=O)[C@H](CCCCNC(=O)/C=C/c1ccc(O)cc1)NC(=O)[C@H](Cc1c[nH]c2ccccc12)NC(=O)OC(C)(C)C)[C@@H](CC(=O)O)C(=O)N(C)[C@@H](Cc1ccccc1)C(N)=O` (Boc-WK(X1)[NMeD][NMeF]-NH2) [listing 2 of 2 here], the IC50 in assay [2] amounted to 9 nM; in assay [3], 13600 nM.

As to `CN(C(=O)[C@H](CCCCNC(=O)/C=C/c1ccc(O)cc1)NC(=O)[C@H](Cc1c[nH]c2ccccc12)NC(=O)OC(C)(C)C)[C@@H](CC(=O)O)C(=O)N[C@@H](Cc1ccccc1)C(N)=O` (Boc-WK(X1)[NMeD]F-NH2) [listing 1 of 2 here], the IC50 in assay [2] is given as 5 nM; in assay [3], 5810 nM.

For `CN(C(=O)[C@H](CCCCNC(=O)/C=C/c1cccnc1)NC(=O)C(Cc1c[nH]c2ccccc12)NC(=O)OC(C)(C)C)[C@@H](CC(=O)O)C(=O)N(C)[C@@H](Cc1ccccc1)C(N)=O` (some centres not stated) (Boc-[ξW]K(Acryloyl(3-(3-pyridyl),E))[NMeD][NMeF]-NH2), in assay [1], the Hydrolysis was found to be 94%.

`CN(C(=O)[C@H](CCCCNC(=O)/C=C/c1cccs1)NC(=O)[C@H](Cc1c[nH]c2ccccc12)NC(=O)OC(C)(C)C)[C@@H](CC(=O)O)C(=O)N[C@@H](Cc1ccccc1)C(N)=O` (Boc-WK(X2)[NMeD]F-NH2) [listing 1 of 2 here] had an ED50 in the assay on Rattus norvegicus of 0.012 µmol/kg.

For the compound `CN(C(=O)[C@H](CCCCNC(=O)/C=C/c1cccnc1)NC(=O)[C@H](Cc1c[nH]c2ccccc12)NC(=O)OC(C)(C)C)[C@@H](CC(=O)O)C(=O)N[C@@H](Cc1ccccc1)C(N)=O` (Boc-WK(Acryloyl(3-(3-pyridyl),E))[NMeD]F-NH2) [listing 1 of 2 here], the IC50 in assay [2] is 41 nM; in assay [3] it was 10400 nM.

Consider `CN(C(=O)[C@H](CCCCNC(=O)/C=C/c1ccc(O)cc1)NC(=O)[C@H](Cc1c[nH]c2ccccc12)NC(=O)OC(C)(C)C)[C@@H](CC(=O)O)C(=O)N[C@@H](Cc1ccccc1)C(N)=O` (Boc-WK(X1)[NMeD]F-NH2) [listing 2 of 2 here], for which the ED50 in the assay with Rattus norvegicus turned out to be 0.018 µmol/kg.

For `CN(C(=O)[C@H](CC(=O)O)NC(=O)[C@H](CCCCNC(=O)/C=C/c1cccs1)NC(=O)[C@H](Cc1c[nH]c2ccccc12)NC(=O)OC(C)(C)C)[C@@H](Cc1ccccc1)C(N)=O` (Boc-WK(X2)D[NMeF]-NH2) [listing 2 of 2 here], the ED50 in the assay with Rattus norvegicus is 1.4 µmol/kg.

With `CN(C(=O)[C@H](CCCCNC(=O)/C=C/c1cccs1)NC(=O)C(Cc1c[nH]c2ccccc12)NC(=O)OC(C)(C)C)[C@@H](CC(=O)O)C(=O)N(C)[C@@H](Cc1ccccc1)C(N)=O` (some centres not stated) (Boc-[ξW]K(X2)[NMeD][NMeF]-NH2), the Hydrolysis in assay [1] is 93%.

`CN(C(=O)[C@H](CCCCNC(=O)/C=C/c1cccnc1)NC(=O)[C@H](Cc1c[nH]c2ccccc12)NC(=O)OC(C)(C)C)[C@@H](CC(=O)O)C(=O)N(C)[C@@H](Cc1ccccc1)C(N)=O` (Boc-WK(Acryloyl(3-(3-pyridyl),E))[NMeD][NMeF]-NH2) [listing 1 of 2 here] showed an IC50 in assay [2] of 50 nM. In other words, the double-digit nanomolar range.

Consider `CN(C(=O)[C@H](CCCCNC(=O)/C=C/c1ccc(O)cc1)NC(=O)C(Cc1c[nH]c2ccccc12)NC(=O)OC(C)(C)C)[C@@H](CC(=O)O)C(=O)N[C@@H](Cc1ccccc1)C(N)=O` (some centres not stated) (Boc-[ξW]K(X1)[NMeD]F-NH2), for which the Hydrolysis in assay [1] was 101%.

As to `CN(C(=O)[C@H](CCCCNC(=O)/C=C/c1cccnc1)NC(=O)[C@H](Cc1c[nH]c2ccccc12)NC(=O)OC(C)(C)C)[C@@H](CC(=O)O)C(=O)N(C)[C@@H](Cc1ccccc1)C(N)=O` (Boc-WK(Acryloyl(3-(3-pyridyl),E))[NMeD][NMeF]-NH2) [listing 2 of 2 here], the ED50 with Rattus norvegicus came to 0.016 µmol/kg.

`CN(C(=O)[C@H](CCCCNC(=O)/C=C/c1cccnc1)NC(=O)C(Cc1c[nH]c2ccccc12)NC(=O)OC(C)(C)C)[C@@H](CC(=O)O)C(=O)N[C@@H](Cc1ccccc1)C(N)=O` (some centres not stated) (Boc-[ξW]K(Acryloyl(3-(3-pyridyl),E))[NMeD]F-NH2): the Hydrolysis in assay [1] worked out at 98%.

In the assay on Rattus norvegicus, `CN(C(=O)[C@H](CCCCNC(=O)/C=C/c1cccs1)NC(=O)[C@H](Cc1c[nH]c2ccccc12)NC(=O)OC(C)(C)C)[C@@H](CC(=O)O)C(=O)N(C)[C@@H](Cc1ccccc1)C(N)=O` (Boc-WK(X2)[NMeD][NMeF]-NH2) [listing 2 of 2 here] yielded an ED50 of 0.022 µmol/kg.

For the compound `CN(C(=O)[C@H](CCCCNC(=O)/C=C/c1ccc(O)cc1)NC(=O)C(Cc1c[nH]c2ccccc12)NC(=O)OC(C)(C)C)[C@@H](CC(=O)O)C(=O)N(C)[C@@H](Cc1ccccc1)C(N)=O` (some centres not stated) (Boc-[ξW]K(X1)[NMeD][NMeF]-NH2), in assay [1], the Hydrolysis was found to be 91%.

Take `CN(C(=O)[C@H](CC(=O)O)NC(=O)[C@H](CCCCNC(=O)/C=C/c1cccnc1)NC(=O)[C@H](Cc1c[nH]c2ccccc12)NC(=O)OC(C)(C)C)[C@@H](Cc1ccccc1)C(N)=O` (Boc-WK(Acryloyl(3-(3-pyridyl),E))D[NMeF]-NH2) [listing 1 of 2 here]: in assay [3], the IC50 was 128 nM.

Turning to `CN(C(=O)[C@H](CC(=O)O)NC(=O)[C@H](CCCCNC(=O)/C=C/c1cccs1)NC(=O)C(Cc1c[nH]c2ccccc12)NC(=O)OC(C)(C)C)[C@@H](Cc1ccccc1)C(N)=O` (some centres not stated) (Boc-[ξW]K(X2)D[NMeF]-NH2), the Hydrolysis in assay [1] came out at 84%.

In the case of `CN(C(=O)[C@H](CCCCNC(=O)/C=C/c1cccs1)NC(=O)C(Cc1c[nH]c2ccccc12)NC(=O)OC(C)(C)C)[C@@H](CC(=O)O)C(=O)N[C@@H](Cc1ccccc1)C(N)=O` (some centres not stated) (Boc-[ξW]K(X2)[NMeD]F-NH2), the Hydrolysis in assay [1] is 95%.

As for `CN(C(=O)[C@H](CCCCNC(=O)/C=C/c1cccs1)NC(=O)[C@H](Cc1c[nH]c2ccccc12)NC(=O)OC(C)(C)C)[C@@H](CC(=O)O)C(=O)N[C@@H](Cc1ccccc1)C(N)=O` (Boc-WK(X2)[NMeD]F-NH2) [listing 2 of 2 here], the IC50 amounted to 35 nM in assay [2] and 4577 nM in assay [3].

Regarding `CN(C(=O)[C@H](CC(=O)O)NC(=O)[C@H](CCCCNC(=O)/C=C/c1cccnc1)NC(=O)[C@H](Cc1c[nH]c2ccccc12)NC(=O)OC(C)(C)C)[C@@H](Cc1ccccc1)C(N)=O` (Boc-WK(Acryloyl(3-(3-pyridyl),E))D[NMeF]-NH2) [listing 2 of 2 here], the ED50 in the assay with Rattus norvegicus is 2.52 µmol/kg.

With `CN(C(=O)[C@H](CCCCNC(=O)/C=C/c1cccnc1)NC(=O)[C@H](Cc1c[nH]c2ccccc12)NC(=O)OC(C)(C)C)[C@@H](CC(=O)O)C(=O)N[C@@H](Cc1ccccc1)C(N)=O` (Boc-WK(Acryloyl(3-(3-pyridyl),E))[NMeD]F-NH2) [listing 2 of 2 here], the ED50 in the assay on Rattus norvegicus stood at 0.036 µmol/kg.

`CN(C(=O)[C@H](CC(=O)O)NC(=O)[C@H](CCCCNC(=O)/C=C/c1ccc(O)cc1)NC(=O)[C@H](Cc1c[nH]c2ccccc12)NC(=O)OC(C)(C)C)[C@@H](Cc1ccccc1)C(N)=O` (Boc-WK(X1)D[NMeF]-NH2) displayed an ED50 in the assay with Rattus norvegicus of 0.413 µmol/kg.

In assay [1], `CN(C(=O)[C@H](CC(=O)O)NC(=O)[C@H](CCCCNC(=O)/C=C/c1cccnc1)NC(=O)C(Cc1c[nH]c2ccccc12)NC(=O)OC(C)(C)C)[C@@H](Cc1ccccc1)C(N)=O` (some centres not stated) (Boc-[ξW]K(Acryloyl(3-(3-pyridyl),E))D[NMeF]-NH2) came in with a Hydrolysis of 88%.

As a reminder, the IC50 is the concentration at which inhibition is half-maximal.
